Tests used:
Type in all cases: functional
[1] = system: Escherichia coli; experiment: Inhibitory concentration required to displace dansyl-PMBN (0.55 uM) from maximal specific binding to Escherichia coli LPS
Procedure, shortened: (§1)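 Fluorescence displacement assay. E. coli LPS (3 µg/mL, ~2 × 10^-7 M) in 5 mM HEPES pH 7.2 was pre-equilibrated with dansyl-PMBN (0.55 µM). Peptide was added stepwise at 5-min intervals from 1 × 10^-5 to 1 × 10^-3 M stocks. Fluorescence read at excitation 340 nm and emission 485 nm after each addition. Percent inhibition was plotted against concentration to give maximal and 50% displacement. 2-3 repeats.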

[2] = system: Klebsiella pneumoniae; experiment: Relative sensitizing activity against Klebsiella pneumoniae was determined as a percent of pPMBN (50 ug/mL) as a control
Procedure, shortened: (§2)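 Clinical isolates at 1 × 10^5 CFU per well, in ISB with a 2-fold serial dilution (1000-0.5 µg/mL) of novobiocin. Peptide added at 50 µg/mL final. Incubated 20 h at 37 °C and read by visible growth. Sensitizing activity is the fold drop in novobiocin MIC with versus without peptide, expressed as percent of that given by 50 µg/mL pPMBN.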

[3] = system: Escherichia coli; experiment: Relative sensitizing activity against Escherichia coli was determined as a percent of pPMBN (50 ug/mL) as a control; procedure, shortened: as §2
[4] = system: Escherichia coli; experiment: Maximal displacement of dansyl-PMBN from Escherichia coli LPS; procedure, shortened: as §1

Compound	Activity [2] [%]	Activity [3] [%]	Imax [4] [%]	further results
CC(C)C[C@@H]1NC(=O)[C@@H](Cc2ccccc2)NC(=O)[C@H](CN)NC(=O)[C@@H](NC(=O)[C@H](CN)NC(=O)[C@@H](N)[C@@H](C)O)CNC(=O)[C@H]([C@@H](C)O)NC(=O)[C@H](CN)NC(=O)[C@H](CN)NC1=O [listing 1 of 2 here]				IC50 ([1]; Escherichia coli): 30 µM
CC(C)C[C@@H]1NC(=O)[C@@H](Cc2ccccc2)NC(=O)[C@H](CCCCN)NC(=O)[C@@H](NC(=O)[C@H](CCCCN)NC(=O)[C@@H](N)[C@@H](C)O)CCNC(=O)[C@H]([C@@H](C)O)NC(=O)[C@H](CCN)NC(=O)[C@H](CCN)NC1=O [listing 1 of 2 here]	13	9		
CC(C)C[C@@H]1NC(=O)[C@@H](Cc2ccccc2)NC(=O)[C@H](CCN=C(N)N)NC(=O)[C@@H](NC(=O)[C@H](CCN=C(N)N)NC(=O)[C@@H](N)[C@@H](C)O)CCNC(=O)[C@H]([C@@H](C)O)NC(=O)[C@H](CCN=C(N)N)NC(=O)[C@H](CCN=C(N)N)NC1=O [listing 1 of 2 here]				IC50 ([1]; Escherichia coli): 3.8 µM
CC(C)C[C@H]1NC(=O)[C@@H](Cc2ccccc2)NC(=O)[C@@H](CCN)NC(=O)[C@H](NC(=O)[C@H](CCN)NC(=O)[C@@H](N)[C@@H](C)O)CCNC(=O)[C@H]([C@@H](C)O)NC(=O)[C@@H](CCN)NC(=O)[C@H](CCN)NC1=O (stereo in doubt; form 1)			80	
CC(C)C[C@@H]1NC(=O)[C@@H](Cc2ccccc2)NC(=O)[C@H](CCN)NC(=O)[C@@H](NC(=O)[C@H](CCN)NC(=O)[C@@H](N)[C@@H](C)O)CCNC(=O)[C@H]([C@@H](C)O)NC(=O)[C@H](CCN)NC(=O)[C@H](CCN)NC1=O (stereo in doubt; form 2) [listing 1 of 2 here]				IC50 [1]: 3 µM
CC(C)C[C@H]1NC(=O)[C@@H](Cc2ccccc2)NC(=O)[C@@H](CCCCN)NC(=O)[C@H](NC(=O)[C@H](CCCCN)NC(=O)[C@@H](N)[C@@H](C)O)CCNC(=O)[C@H]([C@@H](C)O)NC(=O)[C@@H](CCN)NC(=O)[C@H](CCN)NC1=O			64	
CC(C)C[C@H]1NC(=O)[C@@H](Cc2ccccc2)NC(=O)[C@@H](CN)NC(=O)[C@H](NC(=O)[C@H](CN)NC(=O)[C@@H](N)[C@@H](C)O)CNC(=O)[C@H]([C@@H](C)O)NC(=O)[C@@H](CN)NC(=O)[C@H](CN)NC1=O			64	
CC(C)C[C@H]1NC(=O)[C@@H](Cc2ccccc2)NC(=O)[C@@H](CCCCN)NC(=O)[C@H](NC(=O)[C@H](CCCCN)NC(=O)[C@@H](N)[C@@H](C)O)CCCCNC(=O)[C@H]([C@@H](C)O)NC(=O)[C@@H](CCCCN)NC(=O)[C@H](CCCCN)NC1=O			60	
CC(C)C[C@@H]1NC(=O)[C@@H](Cc2ccccc2)NC(=O)[C@@H](NC(=O)[C@H](CCN)NC(=O)[C@H](CCN)NC(=O)[C@@H](N)[C@@H](C)O)CCNC(=O)[C@H]([C@@H](C)O)NC(=O)[C@H](CCN)NC(=O)[C@H](CCN)NC1=O	5	4		
CC(C)C[C@H]1NC(=O)[C@@H](Cc2ccccc2)NC(=O)[C@@H](CCN)NC(=O)[C@H](CCN)NC(=O)[C@@H](NC(=O)[C@@H](N)[C@@H](C)O)CCNC(=O)[C@H]([C@@H](C)O)NC(=O)[C@@H](CCN)NC(=O)[C@H](CCN)NC1=O			60	
POLYMYXIN B [listing 1 of 2 here]			100	
CC(C)C[C@H]1NC(=O)[C@@H](Cc2ccccc2)NC(=O)[C@@H](CCN)NC(=O)[C@H](NC(=O)[C@H](CCN)NC(=O)[C@@H](N)[C@@H](C)O)CCNC(=O)[C@H]([C@@H](C)O)NC(=O)[C@@H](CCCCN)NC(=O)[C@H](CCCCN)NC1=O			62	
CC(C)C[C@@H]1NC(=O)[C@@H](Cc2ccccc2)NC(=O)[C@H](CCN)NC(=O)[C@@H](NC(=O)[C@H](CCN)NC(=O)[C@@H](N)[C@@H](C)O)CCNC(=O)[C@H]([C@@H](C)O)NC(=O)[C@H](CCCCN)NC(=O)[C@H](CCCCN)NC1=O [listing 1 of 2 here]				IC50 ([1]; Escherichia coli): 12 µM
CC(C)C[C@@H]1NC(=O)[C@H](Cc2ccccc2)NC(=O)[C@H](CCN)NC(=O)[C@@H](NC(=O)[C@H](CCN)NC(=O)[C@@H](N)[C@@H](C)O)CCNC(=O)[C@H]([C@@H](C)O)NC(=O)[C@H](CCN)NC(=O)[C@H](CCN)NC1=O	9	5		
CC(C)C[C@@H]1NC(=O)[C@@H](Cc2ccccc2)NC(=O)[C@H](CCN)NC(=O)[C@@H](NC(=O)[C@H](CCN)NC(=O)[C@@H](N)[C@@H](C)O)CCCCNC(=O)[C@H]([C@@H](C)O)NC(=O)[C@H](CCN)NC(=O)[C@H](CCN)NC1=O [listing 1 of 2 here]				IC50 ([1]; Escherichia coli): 8 µM
CC(C)C[C@H]1NC(=O)[C@H](Cc2ccccc2)NC(=O)[C@@H](CCN=C(N)N)NC(=O)[C@H](NC(=O)[C@H](CCN=C(N)N)NC(=O)[C@@H](N)[C@@H](C)O)CCNC(=O)[C@H]([C@@H](C)O)NC(=O)[C@@H](CCN=C(N)N)NC(=O)[C@H](CCN=C(N)N)NC1=O			80	
CC(C)C[C@@H]1NC(=O)[C@@H](Cc2ccccc2)NC(=O)[C@H](CCCCN)NC(=O)[C@@H](NC(=O)[C@H](CCCCN)NC(=O)[C@@H](N)[C@@H](C)O)CCCCNC(=O)[C@H]([C@@H](C)O)NC(=O)[C@H](CCCCN)NC(=O)[C@H](CCCCN)NC1=O	3	4		

Compound	Activity [2] [%]	Activity [3] [%]	Imax [4] [%]	further results
CC(C)C[C@H]1NC(=O)[C@@H](Cc2ccccc2)NC(=O)[C@@H](CCN)NC(=O)[C@H](NC(=O)[C@H](CCN)NC(=O)[C@@H](N)[C@@H](C)O)CCCCNC(=O)[C@H]([C@@H](C)O)NC(=O)[C@@H](CCN)NC(=O)[C@H](CCN)NC1=O			60	
CC(C)C[C@H]1NC(=O)[C@@H](Cc2ccccc2)NC(=O)[C@@H](NC(=O)[C@H](CCN)NC(=O)[C@H](CCN)NC(=O)[C@@H](N)[C@@H](C)O)CCNC(=O)[C@H]([C@@H](C)O)NC(=O)[C@@H](CCN)NC(=O)[C@H](CCN)NC1=O			45	
CC(C)C[C@@H]1NC(=O)[C@@H](Cc2ccccc2)NC(=O)[C@H](CCCN)NC(=O)[C@@H](NC(=O)[C@H](CCCN)NC(=O)[C@@H](N)[C@@H](C)O)CCCNC(=O)[C@H]([C@@H](C)O)NC(=O)[C@H](CCCN)NC(=O)[C@H](CCCN)NC1=O	6	2		
CC(C)C[C@H]1NC(=O)[C@H](Cc2ccccc2)NC(=O)[C@@H](CCN)NC(=O)[C@H](NC(=O)[C@H](CCN)NC(=O)[C@@H](N)[C@@H](C)O)CCNC(=O)[C@H]([C@@H](C)O)NC(=O)[C@@H](CCN)NC(=O)[C@H](CCN)NC1=O			64	
CC(C)C[C@@H]1NC(=O)[C@@H](Cc2ccccc2)NC(=O)[C@H](CCCCN)NC(=O)[C@@H](NC(=O)[C@H](CCCCN)NC(=O)[C@@H](N)[C@@H](C)O)CCNC(=O)[C@H]([C@@H](C)O)NC(=O)[C@H](CCN)NC(=O)[C@H](CCN)NC1=O [listing 2 of 2 here]				IC50 ([1]; Escherichia coli): 14 µM
POLYMYXIN B [listing 2 of 2 here]				IC50 [1]: 0.5 µM
CC(C)C[C@@H]1NC(=O)[C@@H](Cc2ccccc2)NC(=O)[C@H](CCN)NC(=O)[C@H](CCN)NC(=O)[C@@H](NC(=O)[C@@H](N)[C@@H](C)O)CCNC(=O)[C@H]([C@@H](C)O)NC(=O)[C@H](CCN)NC(=O)[C@H](CCN)NC1=O	5	7		
CC(C)C[C@@H]1NC(=O)[C@@H](Cc2ccccc2)NC(=O)[C@H](CCN=C(N)N)NC(=O)[C@@H](NC(=O)[C@H](CCN=C(N)N)NC(=O)[C@@H](N)[C@@H](C)O)CCNC(=O)[C@H]([C@@H](C)O)NC(=O)[C@H](CCN=C(N)N)NC(=O)[C@H](CCN=C(N)N)NC1=O [listing 2 of 2 here]	25	25		
CC(C)C[C@@H]1NC(=O)[C@@H](Cc2ccccc2)NC(=O)[C@H](CCN)NC(=O)[C@@H](NC(=O)[C@H](CCN)NC(=O)[C@@H](N)[C@@H](C)O)CCCCNC(=O)[C@H]([C@@H](C)O)NC(=O)[C@H](CCN)NC(=O)[C@H](CCN)NC1=O [listing 2 of 2 here]	18	17		
CC(C)C[C@H]1NC(=O)[C@@H](Cc2ccccc2)NC(=O)[C@@H](CCCN)NC(=O)[C@H](NC(=O)[C@H](CCCN)NC(=O)[C@@H](N)[C@@H](C)O)CCCNC(=O)[C@H]([C@@H](C)O)NC(=O)[C@@H](CCCN)NC(=O)[C@H](CCCN)NC1=O			62	
CC(C)C[C@@H]1NC(=O)[C@@H](Cc2ccccc2)NC(=O)[C@H](CCN)NC(=O)[C@@H](NC(=O)[C@H](CCN)NC(=O)[C@@H](N)[C@@H](C)O)CCNC(=O)[C@H]([C@@H](C)O)NC(=O)[C@H](CCCCN)NC(=O)[C@H](CCCCN)NC1=O [listing 2 of 2 here]	26	40		
CC(C)C[C@@H]1NC(=O)[C@@H](Cc2ccccc2)NC(=O)[C@H](CN)NC(=O)[C@@H](NC(=O)[C@H](CN)NC(=O)[C@@H](N)[C@@H](C)O)CNC(=O)[C@H]([C@@H](C)O)NC(=O)[C@H](CN)NC(=O)[C@H](CN)NC1=O [listing 2 of 2 here]	5	11		
CC(C)C[C@@H]1NC(=O)[C@@H](Cc2ccccc2)NC(=O)[C@H](CCCCN)NC(=O)[C@@H](NC(=O)[C@H](CCCCN)NC(=O)[C@@H](N)[C@@H](C)O)CCNC(=O)[C@H]([C@@H](C)O)NC(=O)[C@H](CCCCN)NC(=O)[C@H](CCCCN)NC1=O	3	5		
CC(C)C[C@@H]1NC(=O)[C@@H](Cc2ccccc2)NC(=O)[C@H](CCN)NC(=O)[C@@H](NC(=O)[C@H](CCN)NC(=O)[C@@H](N)[C@@H](C)O)CCNC(=O)[C@H]([C@@H](C)O)NC(=O)[C@H](CCN)NC(=O)[C@H](CCN)NC1=O (stereo in doubt; form 2) [listing 2 of 2 here]	93	96		
CC(C)C[C@H]1NC(=O)[C@@H](Cc2ccccc2)NC(=O)[C@@H](CCN)NC(=O)[C@H](NC(=O)[C@H](CCN)NC(=O)[C@@H](N)[C@@H](C)O)CCNC(=O)[C@H]([C@@H](C)O)NC(=O)[C@@H](CCN)NC(=O)[C@H](CCN)NC1=O (stereo in doubt; form 2)			80	
CC(C)C[C@H]1NC(=O)[C@@H](Cc2ccccc2)NC(=O)[C@@H](CCCCN)NC(=O)[C@H](NC(=O)[C@H](CCCCN)NC(=O)[C@@H](N)[C@@H](C)O)CCNC(=O)[C@H]([C@@H](C)O)NC(=O)[C@@H](CCCCN)NC(=O)[C@H](CCCCN)NC1=O			45	
